A short description of data set [1]: Cytotoxicity against dog Cf2Th-CCR5 cells infected with CD4-dependent pseudovirus HIV1 ADA incubated for 48 hrs by MTS assay. In general terms: Tetrazolium dyes change colour on reduction, which living cells bring about.
In data set [2] the target is Cytochrome P450 2C19 (Homo sapiens, UniProt P33261). Kind of data set: Inhibition of CYP2C19 in human liver microsomes using S-mephenytoin as substrate preincubated for 5 mins followed by NADPH addition and measured for 10 to 30 mins by LC-MS/MS analysis. It counts as ADME. A digest of the protocol: (§1)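 Inhibition was screened in a panel of eight CYP450 isoforms, with test concentrations escalated up to 100 μM.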
Sequence of Cytochrome P450 2C19 (P33261 whole entry, canonical isoform): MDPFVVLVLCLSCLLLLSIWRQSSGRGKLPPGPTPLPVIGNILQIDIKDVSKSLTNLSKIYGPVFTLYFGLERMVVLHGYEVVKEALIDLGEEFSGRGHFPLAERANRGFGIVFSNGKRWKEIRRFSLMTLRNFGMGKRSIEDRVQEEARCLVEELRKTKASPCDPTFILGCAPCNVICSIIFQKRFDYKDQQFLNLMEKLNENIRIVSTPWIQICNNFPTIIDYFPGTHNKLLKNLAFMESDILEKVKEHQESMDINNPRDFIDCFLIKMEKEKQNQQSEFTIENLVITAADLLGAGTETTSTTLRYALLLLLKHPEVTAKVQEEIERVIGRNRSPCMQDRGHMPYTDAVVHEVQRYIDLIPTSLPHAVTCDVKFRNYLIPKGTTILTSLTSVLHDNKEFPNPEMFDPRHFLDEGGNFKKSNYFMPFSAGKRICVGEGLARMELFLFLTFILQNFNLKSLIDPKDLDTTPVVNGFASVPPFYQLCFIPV
On the technique in general: Microsomes from liver hold many membrane-bound enzymes, among them those of drug oxidation.

Data set [3] is described as follows: Apparent permeability from basolateral side to apical side in human Caco2 cells at 5 uM measured for 120 mins by LC-MS/MS analysis. Type of data set: ADME, cell-based. Conditions: caco-2, 2 h. (Caco-2 monolayers are a common model of the intestinal barrier.)
A short description of data set [4]: Solubility of compound in pH 7.4 PBS buffer at 1 mg incubated for overnight by LC-MS/MS analysis. It counts as physicochemical. Conditions: in vitro. A digest of the protocol:
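Aqueous solubility was measured in phosphate buffer at pH 7.4 and reported in mg/mL.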

Data set [5] addresses T1, CYP3A (Homo sapiens, UniProt P08684+P20815+P24462+Q9HB55). As to the kind of experiment: Inhibition of CYP3A in human liver microsomes using midazolam as substrate preincubated for 5 mins followed by NADPH addition and measured for 10 to 30 mins by LC-MS/MS analysis. Type of data set: ADME. To be noted: probe midazolam. A digest of the protocol: as §1
Data set [6] concerns the target T2, Cytochrome P450 2B6 (Homo sapiens, UniProt P20813).
T2 sequence (P20813 whole entry): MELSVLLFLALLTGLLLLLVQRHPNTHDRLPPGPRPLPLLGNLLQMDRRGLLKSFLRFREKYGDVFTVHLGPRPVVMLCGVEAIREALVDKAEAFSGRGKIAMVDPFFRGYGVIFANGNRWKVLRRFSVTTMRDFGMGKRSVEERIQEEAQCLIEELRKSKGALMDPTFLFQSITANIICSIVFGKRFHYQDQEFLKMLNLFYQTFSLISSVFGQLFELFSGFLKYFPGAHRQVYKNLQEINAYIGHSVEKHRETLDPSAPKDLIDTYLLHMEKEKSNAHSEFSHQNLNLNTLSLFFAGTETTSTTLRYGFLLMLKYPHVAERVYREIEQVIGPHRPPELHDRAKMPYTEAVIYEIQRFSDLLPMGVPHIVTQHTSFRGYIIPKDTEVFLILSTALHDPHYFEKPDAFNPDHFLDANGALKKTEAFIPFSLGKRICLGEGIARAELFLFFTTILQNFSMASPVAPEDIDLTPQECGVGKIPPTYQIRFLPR
As to the kind of experiment: Inhibition of CYP2B6 in human liver microsomes using bupropion as substrate preincubated for 5 mins followed by NADPH addition and measured for 10 to 30 mins by LC-MS/MS analysis. Type of data set: ADME. A digest of the protocol: as §1

For data set [7], the system named is TZM. As to the kind of experiment: Cytotoxicity against human TZM-bl cells incubated for 3 days by MTS assay. It counts as cell-based. Conditions: 72 h.
A short description of data set [8]: Intrinsic clearance in human liver microsomes at 3 uM preincubated for 3 mins followed by NADPH addition and measured up to 120 mins by LC-MS/MS analysis. It counts as ADME, Microsome. Conditions: 2 h.
Data set [9] concerns the target T3, Cytochrome P450 1A2 (Homo sapiens, UniProt P05177).
T3 sequence (P05177 whole entry): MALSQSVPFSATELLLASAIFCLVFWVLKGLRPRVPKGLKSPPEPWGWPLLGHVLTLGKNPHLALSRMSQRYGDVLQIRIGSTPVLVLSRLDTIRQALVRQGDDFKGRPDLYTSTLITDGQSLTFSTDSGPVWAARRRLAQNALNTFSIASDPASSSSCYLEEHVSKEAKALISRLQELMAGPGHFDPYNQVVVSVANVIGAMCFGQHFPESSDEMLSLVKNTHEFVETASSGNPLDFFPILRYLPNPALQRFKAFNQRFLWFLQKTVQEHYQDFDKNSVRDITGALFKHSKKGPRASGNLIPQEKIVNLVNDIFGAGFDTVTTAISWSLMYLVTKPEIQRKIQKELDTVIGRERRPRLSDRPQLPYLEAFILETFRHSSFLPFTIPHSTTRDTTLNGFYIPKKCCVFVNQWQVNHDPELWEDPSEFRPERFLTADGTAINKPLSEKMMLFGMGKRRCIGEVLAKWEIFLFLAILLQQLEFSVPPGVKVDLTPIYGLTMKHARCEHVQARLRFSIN
As to the kind of experiment: Inhibition of CYP1A2 in human liver microsomes using phenacetin as substrate preincubated for 5 mins followed by NADPH addition and measured for 10 to 30 mins by LC-MS/MS analysis. It counts as ADME. A digest of the protocol:
as §1

Data set [10] in a line: Apparent permeability from basolateral side to apical side in human Caco2 cells at 5 uM preincubated with vals-podar for 30 mins and measured for 120 mins by LC-MS/MS analysis. Type of data set: ADME, cell-based. To be noted: Caco-2, with valspodar (printed as vals-podar; concentration not stated). A digest of the protocol: (§2)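 Bidirectional Caco-2 transport run with the P-gp inhibitor valspodar at 1 μM. Papp is given as ×10−6 cm/sec for each direction, and the efflux ratio is taken from B-to-A over A-to-B.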

Data set [11] is described as follows: Half life in human liver microsomes at 3 uM preincubated for 3 mins followed by NADPH addition and measured up to 120 mins by LC-MS/MS analysis. Type of data set: ADME, Microsome. To be noted: 2 h.
The nature of data set [12]: Apparent permeability from apical to basolateral side in human Caco2 cells at 5 uM measured for 120 mins by LC-MS/MS analysis. It counts as ADME, cell-based. Conditions: caco-2, 2 h.
A short description of data set [13]: Metabolic stability in human liver microsomes assessed as parent compound remaining at 3 uM preincubated for 3 mins followed by NADPH addition and measured up to 120 mins by LC-MS/MS analysis. Type of data set: ADME, Microsome. Conditions: read-out: Stability.
The target in data set [14] is Cytochrome P450 2D6 (Homo sapiens, UniProt P10635). As to the kind of experiment: Inhibition of CYP2D6 in human liver microsomes using bufuralol as substrate preincubated for 5 mins followed by NADPH addition and measured for 10 to 30 mins by LC-MS/MS analysis. It counts as ADME. A digest of the protocol:
as §1

In data set [15] the target is Cytochrome P450 2C9 (Homo sapiens, UniProt P11712). Kind of data set: Inhibition of CYP2C9 in human liver microsomes using diclofenac as substrate preincubated for 5 mins followed by NADPH addition and measured for 10 to 30 mins by LC-MS/MS analysis. It counts as ADME. A digest of the protocol:
as §1

For data set [16], the target named is T1, CYP3A. As to the kind of experiment: Inhibition of CYP3A in human liver microsomes using testosterone as substrate preincubated for 5 mins followed by NADPH addition and measured for 10 to 30 mins by LC-MS/MS analysis. Type of data set: ADME. Conditions: probe testosterone. A digest of the protocol: as §1
In data set [17] the target is T4, Cytochrome P450 2C8 (Homo sapiens, UniProt P10632).
T4 sequence (P10632 whole entry): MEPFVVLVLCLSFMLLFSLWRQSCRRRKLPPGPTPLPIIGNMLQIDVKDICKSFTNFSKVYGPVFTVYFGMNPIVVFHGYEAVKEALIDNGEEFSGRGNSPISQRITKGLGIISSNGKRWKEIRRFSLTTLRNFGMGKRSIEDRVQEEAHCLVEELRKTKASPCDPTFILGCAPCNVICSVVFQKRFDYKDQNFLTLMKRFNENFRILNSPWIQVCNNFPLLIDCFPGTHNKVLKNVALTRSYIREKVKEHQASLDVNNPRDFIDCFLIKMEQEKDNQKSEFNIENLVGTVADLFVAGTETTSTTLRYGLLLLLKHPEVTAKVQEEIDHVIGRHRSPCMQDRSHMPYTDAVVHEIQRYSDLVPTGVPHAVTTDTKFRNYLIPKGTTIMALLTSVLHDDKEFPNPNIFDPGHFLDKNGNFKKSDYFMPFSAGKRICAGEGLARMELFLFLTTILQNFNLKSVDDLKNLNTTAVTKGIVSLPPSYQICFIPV
As to the kind of experiment: Inhibition of CYP2C8 in human liver microsomes using amodiaquine as substrate preincubated for 5 mins followed by NADPH addition and measured for 10 to 30 mins by LC-MS/MS analysis. It counts as ADME. A digest of the protocol: as §1

The nature of data set [18]: Apparent permeability from apical to basolateral side in human Caco2 cells at 5 uM preincubated with vals-podar for 30 mins and measured for 120 mins by LC-MS/MS analysis. It counts as ADME, cell-based. Conditions: Caco-2, with valspodar (printed as vals-podar; concentration not stated). A digest of the protocol:
as §2

Data set [19] can be described thus: Protein binding in human plasma at 5 uM measured for 4 hrs by LC-MS/MS analysis. Type of data set: ADME, cell-free.

From ChEMBL document CHEMBL4402563, “Preclinical Optimization of gp120 Entry Antagonists as anti-HIV-1 Agents with Improved Cytotoxicity and ADME Properties through Rational Design, Synthesis, and Antiviral Evaluation” (J Med Chem, 2020) come the findings set out here.

≈ marks a conversion by molar mass, not a printed value. Some results are limits rather than exact numbers.

Sequence of Cytochrome P450 2C9 (P11712 whole entry): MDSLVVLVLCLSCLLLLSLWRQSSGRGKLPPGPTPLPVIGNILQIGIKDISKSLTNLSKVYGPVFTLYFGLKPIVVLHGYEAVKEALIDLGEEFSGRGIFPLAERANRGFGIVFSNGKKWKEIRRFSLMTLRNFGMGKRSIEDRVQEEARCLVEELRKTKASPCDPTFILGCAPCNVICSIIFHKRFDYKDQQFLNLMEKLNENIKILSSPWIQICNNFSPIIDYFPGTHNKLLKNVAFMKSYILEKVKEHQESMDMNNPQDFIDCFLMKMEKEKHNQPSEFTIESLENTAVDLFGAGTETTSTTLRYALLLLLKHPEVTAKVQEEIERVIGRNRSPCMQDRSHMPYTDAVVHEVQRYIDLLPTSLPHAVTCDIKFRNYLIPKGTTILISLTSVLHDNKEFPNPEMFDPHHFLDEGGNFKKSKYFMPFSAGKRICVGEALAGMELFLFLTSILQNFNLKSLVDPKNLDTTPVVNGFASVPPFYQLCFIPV
Sequence of Cytochrome P450 2D6 (P10635 whole entry): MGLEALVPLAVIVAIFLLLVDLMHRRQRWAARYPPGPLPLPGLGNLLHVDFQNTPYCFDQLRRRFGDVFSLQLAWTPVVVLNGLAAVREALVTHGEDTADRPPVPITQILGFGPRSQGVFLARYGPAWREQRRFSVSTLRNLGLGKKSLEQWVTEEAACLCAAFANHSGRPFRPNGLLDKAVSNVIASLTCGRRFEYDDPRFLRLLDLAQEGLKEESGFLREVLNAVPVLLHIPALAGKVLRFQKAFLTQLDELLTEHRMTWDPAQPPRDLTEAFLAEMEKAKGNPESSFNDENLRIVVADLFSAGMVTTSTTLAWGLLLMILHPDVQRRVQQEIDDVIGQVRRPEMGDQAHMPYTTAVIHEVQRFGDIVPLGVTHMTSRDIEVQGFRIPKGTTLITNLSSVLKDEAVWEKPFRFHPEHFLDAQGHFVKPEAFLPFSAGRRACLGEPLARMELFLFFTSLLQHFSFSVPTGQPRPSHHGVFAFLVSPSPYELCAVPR

As to `Cc1cc(-c2ccc(C(F)(F)F)cn2)[nH]c1C(=O)N[C@@H](CN)c1ncc(CO)s1`, in data set [1], the Activity entry is “Non-Toxic”. Also, the IC50 – broadly, the concentration at which inhibition is half-maximal – in [2] was greater than 100 µM; in [5] it was greater than 100 µM; in data set [6], 85.4 µM; in [9], 70.1 µM; in data set [14], greater than 100 µM; in [15], greater than 100 µM. For the same compound, the values for the IC50 in [16] and in [17] were greater than 62.2 µM and greater than 100 µM, respectively. In addition, the Papp (in general, a coefficient for how fast a substance crosses the barrier) was found to be 20.3 ×10⁻⁶ cm/s in data set [3] and 6.51 ×10⁻⁶ cm/s in data set [12]. The solubility (usually how much of the substance goes into solution per volume) in data set [4] is 734 µg/mL (≈ 1730 µM). In [7], it took 109 µM to reach half-maximal cytotoxicity (CC50). Moreover, the CLH in [8] is less than 11.6 µL/min/mg. In addition, the Papp B→A (as a rule, the apparent permeability from the basolateral to the apical side of a cell layer) at 2 h, 5 µM in [10] worked out at 10.5 ×10⁻⁶ cm/s. The t1/2 in [11] is greater than 2 h. Further, the remaining at 2 h, 3 µM in data set [13] is 93.5%. For the same compound, in data set [18], the Papp A→B (in general, the apparent permeability from the apical to the basolateral side of a cell layer) at 2 h, 5 µM came to 14 ×10⁻⁶ cm/s. This compound returned a PPB in data set [19] of 99.2%.
